Assay [1] deals with T1, Serine/threonine-protein kinase BRSK2 (Homo sapiens) (UniProt Q8IWQ3).
T1 sequence (whole entry): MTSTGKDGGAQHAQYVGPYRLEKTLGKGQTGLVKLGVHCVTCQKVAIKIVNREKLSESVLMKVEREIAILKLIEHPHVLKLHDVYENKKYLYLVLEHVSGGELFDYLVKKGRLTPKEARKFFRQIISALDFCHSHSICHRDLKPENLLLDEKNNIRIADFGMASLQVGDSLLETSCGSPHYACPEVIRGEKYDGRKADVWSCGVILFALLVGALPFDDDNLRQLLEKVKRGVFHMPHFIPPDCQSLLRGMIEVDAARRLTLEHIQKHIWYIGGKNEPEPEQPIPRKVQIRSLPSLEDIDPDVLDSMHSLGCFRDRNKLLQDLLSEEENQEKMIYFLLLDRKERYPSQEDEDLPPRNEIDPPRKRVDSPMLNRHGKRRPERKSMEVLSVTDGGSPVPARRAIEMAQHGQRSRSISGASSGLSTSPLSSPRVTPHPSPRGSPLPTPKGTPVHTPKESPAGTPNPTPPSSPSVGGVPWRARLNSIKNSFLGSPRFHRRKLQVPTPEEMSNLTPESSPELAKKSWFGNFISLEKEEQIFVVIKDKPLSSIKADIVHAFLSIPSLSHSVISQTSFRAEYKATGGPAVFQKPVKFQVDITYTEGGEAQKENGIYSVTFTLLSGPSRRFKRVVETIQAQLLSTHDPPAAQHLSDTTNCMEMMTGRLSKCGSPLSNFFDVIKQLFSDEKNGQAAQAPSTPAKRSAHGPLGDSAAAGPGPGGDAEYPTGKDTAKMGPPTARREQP
In words: Inhibition of BRSK2 (unknown origin) at 10 uM incubated for 30 mins in presence of [gamma-33P]ATP by multidrop micro reagent based assay relative to control.

Assay [2] deals with T2, Serine/threonine-protein kinase Sgk1 (Homo sapiens) (UniProt O00141).
T2 sequence (whole entry): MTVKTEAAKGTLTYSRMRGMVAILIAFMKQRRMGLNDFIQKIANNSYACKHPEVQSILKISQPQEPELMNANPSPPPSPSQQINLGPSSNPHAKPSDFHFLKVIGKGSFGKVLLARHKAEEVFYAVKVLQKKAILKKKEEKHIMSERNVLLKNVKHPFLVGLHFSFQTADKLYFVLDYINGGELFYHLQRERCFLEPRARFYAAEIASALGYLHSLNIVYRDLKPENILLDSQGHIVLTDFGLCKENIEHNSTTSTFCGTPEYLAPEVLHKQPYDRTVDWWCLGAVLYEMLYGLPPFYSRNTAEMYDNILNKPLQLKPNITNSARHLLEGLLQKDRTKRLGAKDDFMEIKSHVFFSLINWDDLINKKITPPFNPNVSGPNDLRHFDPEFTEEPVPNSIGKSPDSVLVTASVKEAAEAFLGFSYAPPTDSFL
Kind of assay: Residual activity of SGK1 (unknown origin) at 10 uM incubated for 30 mins in presence of [gamma-33P]ATP by multidrop micro reagent based assay relative to control.

Assay [3] deals with Mitogen-activated protein kinase 11 (Homo sapiens) (UniProt Q15759). Kind of assay: Inhibition of p38beta MAPK (unknown origin) at 10 uM incubated for 30 mins in presence of [gamma-33P]ATP by multidrop micro reagent based assay relative to control; values are per cent of control.
Chain of Mitogen-activated protein kinase 11 (Homo sapiens) (Q15759 whole entry): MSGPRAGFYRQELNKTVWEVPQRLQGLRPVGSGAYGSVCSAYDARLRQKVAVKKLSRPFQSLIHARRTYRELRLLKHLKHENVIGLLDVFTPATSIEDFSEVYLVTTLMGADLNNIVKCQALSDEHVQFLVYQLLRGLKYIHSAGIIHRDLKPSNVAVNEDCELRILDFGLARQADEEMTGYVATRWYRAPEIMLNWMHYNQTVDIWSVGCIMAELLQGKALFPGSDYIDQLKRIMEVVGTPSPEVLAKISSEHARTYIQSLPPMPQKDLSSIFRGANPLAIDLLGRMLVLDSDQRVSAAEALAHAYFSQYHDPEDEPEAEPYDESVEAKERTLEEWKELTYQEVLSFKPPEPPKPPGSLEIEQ
The target of assay [4] is Calcium/calmodulin-dependent protein kinase type 1 (Homo sapiens) (UniProt Q14012). Kind of assay: Inhibition of CaMK1 (unknown origin) at 10 uM incubated for 30 mins in presence of [gamma-33P]ATP by multidrop micro reagent based assay relative to control; values are per cent of control.
Chain of Calcium/calmodulin-dependent protein kinase type 1 (Homo sapiens) (Q14012 whole entry, looked up): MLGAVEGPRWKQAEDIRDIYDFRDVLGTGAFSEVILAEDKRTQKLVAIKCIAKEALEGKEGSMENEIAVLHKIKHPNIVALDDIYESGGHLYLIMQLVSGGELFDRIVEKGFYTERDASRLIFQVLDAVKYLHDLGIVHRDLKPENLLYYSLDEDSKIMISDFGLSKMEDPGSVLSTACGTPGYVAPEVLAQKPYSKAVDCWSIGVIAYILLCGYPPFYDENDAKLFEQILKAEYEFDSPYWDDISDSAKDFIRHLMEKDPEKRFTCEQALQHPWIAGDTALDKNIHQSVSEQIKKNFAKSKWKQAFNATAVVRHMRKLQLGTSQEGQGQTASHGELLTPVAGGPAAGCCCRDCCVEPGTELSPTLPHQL
Assay [5] concerns the target Dual specificity mitogen-activated protein kinase kinase 1 (Homo sapiens) (UniProt Q02750). In words: Inhibition of MKK1 (unknown origin) at 10 uM incubated for 30 mins in presence of [gamma-33P]ATP by multidrop micro reagent based assay relative to control.
The test system of assay [6] is Leucine-rich repeat serine/threonine-protein kinase 2 (Homo sapiens), Q5S007 [G2019S]. In words: Inhibition of LRRK2 G2019S mutant (unknown origin) at 10 uM incubated for 30 mins in presence of [gamma-33P]ATP by multidrop micro reagent based assay relative to control.
Chain of Leucine-rich repeat serine/threonine-protein kinase 2 (Homo sapiens), Q5S007 [G2019S] (Q5S007 whole entry G2019S): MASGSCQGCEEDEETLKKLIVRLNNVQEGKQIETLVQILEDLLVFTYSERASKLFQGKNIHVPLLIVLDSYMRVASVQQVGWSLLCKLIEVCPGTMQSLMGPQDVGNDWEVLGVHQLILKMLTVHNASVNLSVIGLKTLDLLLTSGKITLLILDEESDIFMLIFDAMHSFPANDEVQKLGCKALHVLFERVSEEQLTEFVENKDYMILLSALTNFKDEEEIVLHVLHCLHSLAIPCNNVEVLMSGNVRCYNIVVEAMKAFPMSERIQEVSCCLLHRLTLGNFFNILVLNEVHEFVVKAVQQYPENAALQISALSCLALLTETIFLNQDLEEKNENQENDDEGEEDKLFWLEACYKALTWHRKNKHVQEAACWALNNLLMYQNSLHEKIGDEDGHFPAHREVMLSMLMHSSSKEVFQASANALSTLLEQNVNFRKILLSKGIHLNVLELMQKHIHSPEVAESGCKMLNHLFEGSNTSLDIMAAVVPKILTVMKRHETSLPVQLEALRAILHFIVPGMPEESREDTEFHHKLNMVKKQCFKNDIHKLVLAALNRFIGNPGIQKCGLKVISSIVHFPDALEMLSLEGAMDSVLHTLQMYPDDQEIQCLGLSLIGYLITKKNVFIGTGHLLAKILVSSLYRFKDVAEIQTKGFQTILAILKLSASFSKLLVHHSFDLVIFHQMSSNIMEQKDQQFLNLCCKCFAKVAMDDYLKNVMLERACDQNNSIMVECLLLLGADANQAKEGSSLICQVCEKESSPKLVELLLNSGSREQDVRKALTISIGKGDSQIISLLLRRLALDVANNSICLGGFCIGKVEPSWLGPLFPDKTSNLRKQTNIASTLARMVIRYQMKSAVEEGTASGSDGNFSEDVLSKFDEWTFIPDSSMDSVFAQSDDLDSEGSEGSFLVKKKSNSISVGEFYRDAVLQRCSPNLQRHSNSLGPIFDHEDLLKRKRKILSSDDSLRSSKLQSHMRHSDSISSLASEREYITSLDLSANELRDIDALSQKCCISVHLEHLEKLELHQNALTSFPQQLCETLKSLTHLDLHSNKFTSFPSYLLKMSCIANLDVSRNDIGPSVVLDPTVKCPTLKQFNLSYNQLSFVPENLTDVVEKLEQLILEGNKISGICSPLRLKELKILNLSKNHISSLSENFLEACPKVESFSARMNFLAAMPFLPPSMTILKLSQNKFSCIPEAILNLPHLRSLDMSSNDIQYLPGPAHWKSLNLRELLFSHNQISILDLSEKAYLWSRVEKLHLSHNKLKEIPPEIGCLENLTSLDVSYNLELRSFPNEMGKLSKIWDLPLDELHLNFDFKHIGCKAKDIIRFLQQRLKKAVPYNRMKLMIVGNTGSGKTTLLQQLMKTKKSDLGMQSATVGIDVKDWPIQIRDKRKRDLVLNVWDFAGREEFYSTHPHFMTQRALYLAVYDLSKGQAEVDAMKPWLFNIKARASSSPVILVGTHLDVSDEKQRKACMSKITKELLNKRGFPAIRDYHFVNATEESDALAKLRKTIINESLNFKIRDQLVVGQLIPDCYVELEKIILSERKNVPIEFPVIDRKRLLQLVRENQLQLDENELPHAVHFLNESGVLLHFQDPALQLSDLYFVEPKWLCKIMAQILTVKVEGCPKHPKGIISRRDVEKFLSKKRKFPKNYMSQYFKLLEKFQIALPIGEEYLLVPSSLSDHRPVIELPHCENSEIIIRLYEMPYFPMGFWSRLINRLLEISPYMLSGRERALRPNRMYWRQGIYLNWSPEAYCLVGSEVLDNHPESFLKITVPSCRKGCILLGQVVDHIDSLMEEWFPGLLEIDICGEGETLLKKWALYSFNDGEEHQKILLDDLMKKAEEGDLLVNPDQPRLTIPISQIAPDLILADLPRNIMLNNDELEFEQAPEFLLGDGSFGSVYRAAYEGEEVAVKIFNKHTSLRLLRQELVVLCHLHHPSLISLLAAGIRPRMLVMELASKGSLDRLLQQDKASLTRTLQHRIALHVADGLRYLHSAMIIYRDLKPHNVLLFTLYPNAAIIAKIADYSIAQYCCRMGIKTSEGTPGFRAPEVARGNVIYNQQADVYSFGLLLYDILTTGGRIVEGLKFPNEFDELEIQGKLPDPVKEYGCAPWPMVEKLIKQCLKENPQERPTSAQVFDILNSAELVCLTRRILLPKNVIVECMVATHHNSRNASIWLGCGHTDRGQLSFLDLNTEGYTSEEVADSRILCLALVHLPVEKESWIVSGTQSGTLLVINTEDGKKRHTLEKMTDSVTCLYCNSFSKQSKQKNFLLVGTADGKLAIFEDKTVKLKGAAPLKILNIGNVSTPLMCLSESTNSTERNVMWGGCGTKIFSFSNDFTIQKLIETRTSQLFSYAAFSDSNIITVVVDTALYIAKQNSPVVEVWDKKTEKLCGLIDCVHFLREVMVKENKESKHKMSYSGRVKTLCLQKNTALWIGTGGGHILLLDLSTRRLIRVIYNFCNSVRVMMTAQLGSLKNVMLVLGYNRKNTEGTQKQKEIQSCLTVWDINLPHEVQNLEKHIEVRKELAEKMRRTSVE
The target of assay [7] is T3, NUAK family SNF1-like kinase 1 (Homo sapiens) (UniProt O60285).
T3 sequence (whole entry): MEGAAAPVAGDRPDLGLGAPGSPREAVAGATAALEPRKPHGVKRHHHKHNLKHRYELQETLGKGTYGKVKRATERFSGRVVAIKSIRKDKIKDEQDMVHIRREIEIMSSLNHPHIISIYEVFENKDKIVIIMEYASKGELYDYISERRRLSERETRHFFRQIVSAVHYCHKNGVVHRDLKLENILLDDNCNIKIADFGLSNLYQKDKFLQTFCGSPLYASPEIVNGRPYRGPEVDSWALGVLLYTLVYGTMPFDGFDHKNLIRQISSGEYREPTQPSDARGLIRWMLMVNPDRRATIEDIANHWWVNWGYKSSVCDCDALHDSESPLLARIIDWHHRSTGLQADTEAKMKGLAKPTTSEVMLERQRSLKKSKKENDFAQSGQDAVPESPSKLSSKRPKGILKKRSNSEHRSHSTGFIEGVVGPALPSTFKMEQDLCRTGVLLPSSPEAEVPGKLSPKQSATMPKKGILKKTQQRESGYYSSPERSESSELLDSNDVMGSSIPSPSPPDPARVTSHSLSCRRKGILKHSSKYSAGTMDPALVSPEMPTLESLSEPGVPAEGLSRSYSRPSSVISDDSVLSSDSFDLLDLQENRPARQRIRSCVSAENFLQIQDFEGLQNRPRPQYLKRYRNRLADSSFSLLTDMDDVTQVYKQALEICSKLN
Kind of assay: Activity of NUAK1 (unknown origin) at 1 uM incubated for 30 mins in presence of [gamma-33P]ATP by multidrop micro reagent based assay relative to control.

Assay [8] has as its target T3, NUAK family SNF1-like kinase 1 (Homo sapiens). In words: Inhibition of NUAK1 (unknown origin) at 1 uM incubated for 30 mins in presence of [gamma-33P]ATP by multidrop micro reagent based assay relative to control. An outline of the steps: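 Single-concentration screen across a panel of 85 protein kinases. Activity is expressed as a percentage of control incubations run without inhibitor.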

The inhibition is the drop in the measured response relative to a control, in per cent.

Chain of Dual specificity mitogen-activated protein kinase kinase 1 (Homo sapiens) (Q02750 whole entry): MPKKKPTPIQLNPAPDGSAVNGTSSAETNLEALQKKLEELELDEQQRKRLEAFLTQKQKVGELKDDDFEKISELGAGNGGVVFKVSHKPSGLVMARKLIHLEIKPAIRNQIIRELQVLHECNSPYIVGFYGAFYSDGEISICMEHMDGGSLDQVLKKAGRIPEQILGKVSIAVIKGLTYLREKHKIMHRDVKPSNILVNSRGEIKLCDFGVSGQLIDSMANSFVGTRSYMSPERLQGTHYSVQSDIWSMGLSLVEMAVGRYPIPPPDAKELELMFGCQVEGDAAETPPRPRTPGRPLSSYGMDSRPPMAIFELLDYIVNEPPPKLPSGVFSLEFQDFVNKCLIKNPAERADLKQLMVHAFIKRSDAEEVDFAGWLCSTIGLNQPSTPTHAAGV

In the case of `C[C@@H](N)[C@H]1CC[C@H](C(=O)Nc2ccncc2)CC1`, the inhibition is 43% in assay [1], 71% in assay [5] and 11% in assay [6]. For the same compound, the figures for the residual activity in assay [2], in assay [3] and in assay [4] were 50%, 101% and 85%, respectively.

`CCn1c(-c2nonc2N)nc2cnc(Oc3cccc(NC(=O)c4ccc(OCCN5CCOCC5)cc4)c3)cc21` [GSK-269962A]: the residual activity in assay [7] turned out to be 39%.

For the compound `CC1=C(C(=O)Nc2cc3cn[nH]c3cc2F)C(c2ccc(C(F)(F)F)cc2)CC(=O)N1` (stereo unspecified), the inhibition in assay [8] worked out at 51%.

For `O=S(=O)(c1cccc2cnccc12)N1CCCNCC1` [FASUDIL], the figures for the inhibition in assay [1], in assay [5] and in assay [6] were 38%, 41% and 67%, respectively. The residual activity came to 69% in assay [2], 111% in assay [3] and 109% in assay [4].

For `Cc1cncc2cccc(S(=O)(=O)N3CCCNC[C@@H]3C)c12`, the inhibition in assay [8] was 51%.

With `CCN(CC)CCNC(=O)c1c(C)[nH]c(/C=C2\C(=O)Nc3ccc(F)cc32)c1C`, the residual activity in assay [7] came to 15%.
